Structures are written as SMILES. Activity calls are given as the source filed them. The calls are words filed in the database; no cut-off is given here.

Experiment [1] concerns HT-29. Nature of the experiment: Induction of cell cycle arrest in human HT-29 cells assessed as accumulation of cells at S phase at 4 uM incubated for 24 hrs by RNase/PI staining based flow cytometry analysis (reference value: 17.934 %). Format: functional. For orientation: In flow cytometry, cells or beads pass a laser one at a time.
Experiment [2] relates to HT-29. The experiment is described as follows: Inhibition of PI3K-p85 protein expression in human HT-29 cells at 4 uM incubated for 72 hrs by Western blot analysis. In kind it is functional, cell-based. (In general: A western blot detects proteins with antibodies after separation by electrophoresis.)
Experiment [3] concerns HT-29. Nature of the experiment: Inhibition of beta-actin protein expression in human HT-29 cells at 4 uM incubated for 72 hrs by Western blot analysis. In kind it is functional, cell-based.
In experiment [4] the test system is HT-29. The experiment is described as follows: Inhibition of TAB-182 protein expression in human HT-29 cells at 4 uM incubated for 72 hrs by Western blot analysis. Format: functional, cell-based.
Experiment [5] has as its system HT-29. The experiment is described as follows: Inhibition of APC protein expression in human HT-29 cells at 4 uM incubated for 72 hrs by Western blot analysis. In kind it is functional, cell-based.
For experiment [6], the system named is HT-29. The experiment is described as follows: Inhibition of phosphorylated GSK-3beta protein expression in human HT-29 cells at 4 uM incubated for 72 hrs by Western blot analysis. Format: functional, cell-based.
For experiment [7], the system named is HT-29. Nature of the experiment: Induction of apoptosis in human HT29 cells assessed as increase in late apoptotic cells at 4 uM incubated for 24 hrs by annexin V/PI staining based flow cytometry analysis. In kind it is functional, cell-based. In outline:
(§1)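 Annexin/PI double staining of HT-29 cells after 24 h exposure at 1, 2 or 4 μM. Flow cytometry gated early apoptotic, late apoptotic and necrotic populations, reported as % of cells. Comparison to untreated control used two-way ANOVA followed by Tukey's post hoc analysis.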

Experiment [8] relates to HT-29. Nature of the experiment: Induction of ROS generation in human HT-29 cells at 4 uM by CM-H2DCFDA fluorescent probe based flow cytometry analysis (reference value: 0.528%). Format: functional.
In experiment [9] the test system is HT-29. Nature of the experiment: Induction of apoptosis in human HT29 cells assessed as increase in early apoptotic cells at 4 uM incubated for 24 hrs by annexin V/PI staining based flow cytometry analysis. In kind it is functional, cell-based. The method, boiled down: as §1
Experiment [10] has as its system HT-29. Nature of the experiment: Inhibition of phosphorylated PI3K-p85 protein expression in human HT-29 cells at 4 uM incubated for 72 hrs by Western blot analysis. Format: functional, cell-based.
Experiment [11] concerns HT-29. Nature of the experiment: Downregulation of TAB-182 protein expression in human HT-29 cells at 4 uM by immunostaining based confocal microscopic analysis. Format: functional, cell-based.
For experiment [12], the system named is HT-29. Nature of the experiment: Inhibition of pan-AKT protein expression in human HT-29 cells at 4 uM incubated for 72 hrs by Western blot analysis. Format: functional, cell-based.
The subject of experiment [13] is HT-29. Nature of the experiment: Induction of mitochondrial damage in human HT-29 cells assessed as increase in monomer formation at 4 uM incubated for 24 hrs by JC-1 staining based flow cytometry analysis. Format: functional, cell-based. In outline:
(§2)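 HT-29 cells exposed 24 h to test agent at 1, 2 or 4 μM, then stained with JC-1. Flow cytometry scored the % of cells in JC-1 aggregate versus monomer populations. Treated groups were compared with untreated control by two-way ANOVA with Tukey's post hoc test.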

In experiment [14] the test system is HT-29. The experiment is described as follows: Induction of cell cycle arrest in human HT-29 cells assessed as accumulation of cells at G2/M phase at 1 uM incubated for 24 hrs by RNase/PI staining based flow cytometry analysis (reference value: 23.695 %). Format: functional.
Experiment [15] concerns HT-29. The experiment is described as follows: Induction of cell cycle arrest in human HT-29 cells assessed as accumulation of cells at subG1 phase at 1 uM incubated for 24 hrs by RNase/PI staining based flow cytometry analysis (reference value: 1.798%). In kind it is functional.
In experiment [16] the target is Phosphatidylinositol 3-kinase regulatory subunit alpha (Homo sapiens) (UniProt P27986). Nature of the experiment: Inhibition of PI3K-P85 phosphorylation in human HT-29 cells at 1 uM incubated for 72 hrs by Western blot analysis. In kind it is cell-based.
Chain of Phosphatidylinositol 3-kinase regulatory subunit alpha (Homo sapiens) (P27986 whole entry): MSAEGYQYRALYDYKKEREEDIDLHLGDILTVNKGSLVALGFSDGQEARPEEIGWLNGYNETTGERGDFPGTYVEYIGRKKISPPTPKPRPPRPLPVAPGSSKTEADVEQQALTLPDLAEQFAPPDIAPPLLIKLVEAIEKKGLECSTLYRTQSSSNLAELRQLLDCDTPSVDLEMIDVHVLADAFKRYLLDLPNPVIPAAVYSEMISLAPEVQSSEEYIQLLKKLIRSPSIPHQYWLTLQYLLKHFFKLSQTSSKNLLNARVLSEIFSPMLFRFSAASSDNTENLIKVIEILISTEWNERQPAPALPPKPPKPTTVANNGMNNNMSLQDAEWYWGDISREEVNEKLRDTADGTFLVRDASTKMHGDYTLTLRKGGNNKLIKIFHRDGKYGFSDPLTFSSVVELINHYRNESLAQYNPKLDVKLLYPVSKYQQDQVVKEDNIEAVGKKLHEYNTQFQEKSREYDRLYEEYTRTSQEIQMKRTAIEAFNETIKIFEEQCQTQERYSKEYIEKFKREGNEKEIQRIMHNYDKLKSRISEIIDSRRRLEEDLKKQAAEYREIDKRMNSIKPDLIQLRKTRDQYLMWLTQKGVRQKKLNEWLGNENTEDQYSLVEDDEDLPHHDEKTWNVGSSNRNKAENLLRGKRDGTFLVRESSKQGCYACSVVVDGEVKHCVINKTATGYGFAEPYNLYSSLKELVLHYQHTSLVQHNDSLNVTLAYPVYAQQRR
For experiment [17], the system named is HT-29. Nature of the experiment: Induction of mitochondrial ROS generation in human HT-29 cells at 1 uM by MitoSOX red dye based flow cytometry analysis. In kind it is functional, cell-based. In outline: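 Mitochondrial superoxide in HT-29 cells was read with the mitochondria-localizing MitoSOX Red probe after treatment at 1, 2 or 4 μM. Flow cytometry histograms were acquired on 10,000 cells, and results were expressed as mean fluorescence intensity. Versus control, significance was tested by one-way ANOVA with Tukey's post hoc test.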

For experiment [18], the system named is HT-29. Nature of the experiment: Inhibition of beta-actin protein expression in human HT-29 cells at 1 uM incubated for 72 hrs by Western blot analysis. Format: functional, cell-based.
Experiment [19] has as its target Glycogen synthase kinase-3 beta (Homo sapiens) (UniProt P49841). The experiment is described as follows: Inhibition of GSK3beta phosphorylation in human HT-29 cells at 1 uM incubated for 72 hrs by Western blot analysis. Format: cell-based.
The target in experiment [20] is 182 kDa tankyrase-1-binding protein (Homo sapiens) (UniProt Q9C0C2). The experiment is described as follows: Inhibition of TAB-182 phosphorylation in human HT-29 cells at 1 uM incubated for 72 hrs by Western blot analysis. In kind it is cell-based.
Chain of 182 kDa tankyrase-1-binding protein (Homo sapiens) (Q9C0C2 whole entry): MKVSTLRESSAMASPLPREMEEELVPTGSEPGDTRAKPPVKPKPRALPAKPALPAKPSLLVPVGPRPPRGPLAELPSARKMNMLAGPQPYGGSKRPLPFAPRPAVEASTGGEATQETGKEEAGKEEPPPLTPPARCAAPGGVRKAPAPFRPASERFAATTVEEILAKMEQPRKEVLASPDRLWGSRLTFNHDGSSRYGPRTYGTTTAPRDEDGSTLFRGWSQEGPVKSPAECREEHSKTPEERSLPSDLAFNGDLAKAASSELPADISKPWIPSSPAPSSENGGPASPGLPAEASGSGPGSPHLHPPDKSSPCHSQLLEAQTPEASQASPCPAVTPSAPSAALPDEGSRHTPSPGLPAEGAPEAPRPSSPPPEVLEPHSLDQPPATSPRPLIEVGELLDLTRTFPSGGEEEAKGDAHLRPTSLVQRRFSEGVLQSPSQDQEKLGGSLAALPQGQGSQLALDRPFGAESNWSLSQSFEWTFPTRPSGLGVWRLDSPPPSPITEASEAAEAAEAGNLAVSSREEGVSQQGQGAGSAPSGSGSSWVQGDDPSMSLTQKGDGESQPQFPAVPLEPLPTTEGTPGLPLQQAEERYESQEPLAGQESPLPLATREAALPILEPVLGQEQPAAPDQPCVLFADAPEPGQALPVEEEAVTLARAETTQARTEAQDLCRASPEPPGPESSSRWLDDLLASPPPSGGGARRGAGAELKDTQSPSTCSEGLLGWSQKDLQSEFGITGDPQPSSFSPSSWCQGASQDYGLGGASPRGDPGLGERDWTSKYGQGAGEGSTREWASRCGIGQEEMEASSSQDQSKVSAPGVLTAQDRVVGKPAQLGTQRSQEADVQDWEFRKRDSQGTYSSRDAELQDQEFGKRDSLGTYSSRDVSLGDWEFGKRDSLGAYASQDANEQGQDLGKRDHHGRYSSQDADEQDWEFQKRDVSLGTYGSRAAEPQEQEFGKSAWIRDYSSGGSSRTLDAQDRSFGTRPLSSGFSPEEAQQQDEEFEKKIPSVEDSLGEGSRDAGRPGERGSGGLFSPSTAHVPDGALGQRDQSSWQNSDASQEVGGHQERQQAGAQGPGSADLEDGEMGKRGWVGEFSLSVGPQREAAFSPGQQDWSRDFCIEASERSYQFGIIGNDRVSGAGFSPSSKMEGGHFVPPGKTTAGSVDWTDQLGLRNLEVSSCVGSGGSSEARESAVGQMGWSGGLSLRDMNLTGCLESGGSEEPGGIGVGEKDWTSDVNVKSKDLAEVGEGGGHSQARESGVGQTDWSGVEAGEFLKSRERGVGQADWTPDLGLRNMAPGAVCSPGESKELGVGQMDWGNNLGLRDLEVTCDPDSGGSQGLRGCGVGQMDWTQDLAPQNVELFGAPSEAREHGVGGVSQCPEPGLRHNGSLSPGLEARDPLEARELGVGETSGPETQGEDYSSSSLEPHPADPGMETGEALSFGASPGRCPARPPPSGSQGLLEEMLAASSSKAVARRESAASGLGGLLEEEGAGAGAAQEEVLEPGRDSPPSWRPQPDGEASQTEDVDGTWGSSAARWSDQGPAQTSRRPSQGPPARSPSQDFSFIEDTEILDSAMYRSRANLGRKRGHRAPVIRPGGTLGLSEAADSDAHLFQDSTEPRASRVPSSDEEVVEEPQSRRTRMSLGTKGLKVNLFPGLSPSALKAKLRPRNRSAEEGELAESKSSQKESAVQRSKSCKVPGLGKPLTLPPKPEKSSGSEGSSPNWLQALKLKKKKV
In experiment [21] the test system is HT-29. The experiment is described as follows: Inhibition of AXIN-1 protein expression in human HT-29 cells at 1 uM incubated for 72 hrs by Western blot analysis. In kind it is functional, cell-based.
Experiment [22] deals with HT-29. The experiment is described as follows: Induction of apoptosis in human HT29 cells assessed as increase in early apoptotic cells at 1 uM incubated for 24 hrs by annexin V/PI staining based flow cytometry analysis. Format: functional, cell-based. The method, boiled down: as §1
The subject of experiment [23] is HT-29. The experiment is described as follows: Induction of apoptosis in human HT29 cells assessed as increase in late apoptotic cells at 1 uM incubated for 24 hrs by annexin V/PI staining based flow cytometry analysis. In kind it is functional, cell-based. In outline: as §1
The subject of experiment [24] is HT-29. Nature of the experiment: Inhibition of TAB-182 protein expression in human HT-29 cells at 1 uM incubated for 72 hrs by Western blot analysis. Format: functional, cell-based.
Experiment [25] deals with HT-29. The experiment is described as follows: Induction of mitochondrial damage in human HT-29 cells assessed as increase in monomer formation at 1 uM incubated for 24 hrs by JC-1 staining based flow cytometry analysis. In kind it is functional, cell-based. The method, boiled down:
as §2

Experiment [26] has as its system HT-29. The experiment is described as follows: Inhibition of GSK-3beta protein expression in human HT-29 cells at 1 uM incubated for 72 hrs by Western blot analysis. Format: functional, cell-based.
Experiment [27] has as its target Phosphatidylinositol 3-kinase regulatory subunit alpha (Homo sapiens) (UniProt P27986). The experiment is described as follows: Inhibition of PI3K-P85 phosphorylation in human HT-29 cells at 2 uM incubated for 72 hrs by Western blot analysis. Format: cell-based.
Experiment [28] addresses Glycogen synthase kinase-3 beta (Homo sapiens) (UniProt P49841). The experiment is described as follows: Inhibition of GSK3beta phosphorylation in human HT-29 cells at 2 uM incubated for 72 hrs by Western blot analysis. Format: cell-based.
For experiment [29], the system named is HT-29. Nature of the experiment: Induction of mitochondrial damage in human HT-29 cells assessed as increase in monomer formation at 2 uM incubated for 24 hrs by JC-1 staining based flow cytometry analysis. In kind it is functional, cell-based. The method, boiled down: as §2
Experiment [30] relates to HT-29. Nature of the experiment: Induction of apoptosis in human HT29 cells assessed as increase in late apoptotic cells at 2 uM incubated for 24 hrs by annexin V/PI staining based flow cytometry analysis. Format: functional, cell-based. In outline: as §1
Experiment [31] relates to HT-29. The experiment is described as follows: Induction of apoptosis in human HT29 cells assessed as increase in early apoptotic cells at 2 uM incubated for 24 hrs by annexin V/PI staining based flow cytometry analysis. In kind it is functional, cell-based. In outline: as §1
Experiment [32] deals with HT-29. Nature of the experiment: Inhibition of AKT protein expression in human HT-29 cells at 2 uM incubated for 72 hrs by Western blot analysis. Format: functional, cell-based.
In experiment [33] the test system is HT-29. Nature of the experiment: Inhibition of beta-catenin protein expression in human HT-29 cells at 2 uM incubated for 72 hrs by Western blot analysis. Format: functional, cell-based.
The subject of experiment [34] is HT-29. The experiment is described as follows: Inhibition of TAB-182 protein expression in human HT-29 cells at 2 uM incubated for 72 hrs by Western blot analysis. In kind it is functional, cell-based.
Experiment [35] deals with HT-29. Nature of the experiment: Downregulation of beta-catenin protein expression in human HT-29 cells at 2 uM by immunostaining based confocal microscopic analysis. In kind it is functional, cell-based.
For experiment [36], the system named is HT-29. Nature of the experiment: Inhibition of beta-actin protein expression in human HT-29 cells at 2 uM incubated for 72 hrs by Western blot analysis. Format: functional, cell-based.
Experiment [37] has as its target 182 kDa tankyrase-1-binding protein (Homo sapiens) (UniProt Q9C0C2). The experiment is described as follows: Inhibition of TAB-182 phosphorylation in human HT-29 cells at 2 uM incubated for 72 hrs by Western blot analysis. In kind it is cell-based.

Chain of Glycogen synthase kinase-3 beta (Homo sapiens) (P49841 whole entry, looked up): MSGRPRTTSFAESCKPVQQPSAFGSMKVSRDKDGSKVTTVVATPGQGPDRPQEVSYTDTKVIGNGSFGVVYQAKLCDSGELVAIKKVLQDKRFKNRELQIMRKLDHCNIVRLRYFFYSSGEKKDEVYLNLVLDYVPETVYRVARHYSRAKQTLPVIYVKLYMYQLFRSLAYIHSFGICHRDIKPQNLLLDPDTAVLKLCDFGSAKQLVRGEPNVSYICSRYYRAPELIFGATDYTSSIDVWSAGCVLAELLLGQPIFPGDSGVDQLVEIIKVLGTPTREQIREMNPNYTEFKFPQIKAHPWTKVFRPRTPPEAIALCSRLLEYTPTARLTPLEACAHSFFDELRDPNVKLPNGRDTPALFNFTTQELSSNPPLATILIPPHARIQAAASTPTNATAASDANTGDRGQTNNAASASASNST

For `COc1cccc(-n2c(SCCc3c[nH]c4ccccc34)nnc2-c2ccncc2)c1`, the Activity is 20.837% in the experiment with HT-29 [1] and 2.467% in the experiment on HT-29 [8]. In addition, the inhibition result in the experiment on HT-29 [2], in the experiment with HT-29 [3], in the experiment with HT-29 [4], in the experiment with HT-29 [5], with HT-29 [6] and in the experiment with HT-29 [10] was “Active” throughout. For the same compound, the inhibition entry in the experiment with HT-29 [12] was “Active”. Moreover, the result in the experiment with HT-29 [7], in the experiment with HT-29 [9], with HT-29 [11] and in the experiment with HT-29 [13] was Active.

Consider `COc1ccc(-n2c(SCCc3c[nH]c4ccccc34)nnc2-c2ccncc2)cc1`, for which the Activity came to 22.841% with HT-29 [14] and 1.225% in the experiment on HT-29 [15]. The inhibition entry (in [16]; in the experiment on HT-29 [18]; in experiment [19]; in experiment [20]; in the experiment on HT-29 [21]; with HT-29 [24]) was “Active” each time. In the experiment with HT-29 [26], the inhibition entry is “Active”. For the same compound, the outcome in the experiment on HT-29 [17], in the experiment with HT-29 [22], with HT-29 [23] and in the experiment with HT-29 [25] was Active.

Consider `Fc1ccccc1-n1c(SCCc2c[nH]c3ccccc23)nnc1-c1ccncc1`, for which the inhibition entry (in [27]; in experiment [28]; with HT-29 [32]; with HT-29 [33]; in the experiment on HT-29 [34]; in the experiment on HT-29 [36]) was “Active” throughout. The inhibition result in [37] is “Active”. Also, the result in the experiment with HT-29 [29], in the experiment with HT-29 [30], with HT-29 [31] and with HT-29 [35] was Active.

Values taken from ChEMBL document CHEMBL5257059, “Pyridine-Based 1,2,4-Triazolo-Tethered Indole Conjugates Potentially Affecting TNKS and PI3K in Colorectal Cancer” (ACS Med Chem Lett, 2023).
